Compound activity as filed in PubChem BioAssay.
FAS TE block: blocks the thioesterase domain of human fatty acid synthase | P49327 | recombinant FAS-TE, OMFH fluorogenic substrate, fluorescence endpoint | inhibition, % at 15 µM | 0.67% of 360,000 active | AID 602261;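 active means compounds whose normalised, plate-corrected inhibition of enzyme fluorescence in the single-dose primary screen is 50% or more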;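 further: 0% = DMSO with enzyme and 100% = substrate without enzyme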
UCH37 DUB inh: blocks the human deubiquitinase UCH37 | Q9Y5K5 | purified proteasome/UCH37, Ub-AMC cleavage fluorescence | inhibition, % (no concentration beside the values) | 0.33% of 330,000 active | AID 588478;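 active means mean inhibition over replicate wells above about 20%, limit read from the data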;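 further: 0% = compound-free wells with enzyme and 100% = wells lacking proteasome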
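Test system – human UCH37 enzyme supplied as purified proteasome complex · Incubation – 30 min preincubation with enzyme, 25 min cleavage at room temperature · Detection – AMC fluorescence from Ub-AMC cleavage, excitation 355 nm, emission 460 nm · Benchmarks – no-proteasome wells (full inhibition) and compound-free wells (no inhibition)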
Rtt109 Vps75: C. albicans Rtt109 histone acetyltransferase inhibition | Q5AAJ8 | purified Rtt109/Vps75, ThioGlo CoA-SH fluorescence, 4 h | inhibition, % at 34.9 µM | 0.16% of 330,000 active | AID 540336;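 active means inhibition of at least 50% in every replicate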
ALR H2O2 inh: blocks human ALR sulfhydryl oxidase activity; purified ALR, DTT oxidation, H2O2 HRP-luminol luminescence; AID 485317; 3.8% of 290,000 active; P55789; inhibition, % (no concentration beside the values);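 active means mean replicate inhibition above about 79%, with every replicate also reaching it, limit read from the data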
M18AAP inhibitor: PfM18AAP enzyme inhibition. AID 1822. recombinant PfM18AAP, H-Glu-NHMec fluorogenic cleavage. 1.2% of 290,000 active. inhibition, % at 7.35 µM;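 active means inhibition above the campaign mean inhibition over all tested compounds plus 3 SD, cut at about 28% in these data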;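 further: 0% = plate median of test compound wells and 100% = 2 mM ZnCl2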
HDAC3 inh: blocks human histone deacetylase 3 | recombinant HDAC3, fluorogenic peptide/trypsin coupled, fluorescence | inhibition, % at 8.3 µM | AID 2718 | 0.15% of 320,000 active | O15379; in the data active means inhibition above about 26%, passing the limit was not always enough
Active calls of the source: *; ? = inconclusive; nt = no result shown; + = active, no number. Rows were chosen to be rich in hits. Some 4.6% of all compounds tested hit in one or more screens of this group.

SMILES | FAS TE block | UCH37 DUB inh | Rtt109 Vps75 | ALR H2O2 inh | M18AAP inhibitor | HDAC3 inh
c1ccc2c(NC3CCCC3)nnc(NC3CCCC3)c2c1 | -13 | -19 | 4 | 98* | 2 | -2
Cc1nc(SCC(=O)c2ccccc2)n[nH]1 | -10 | 1 | ? | 90* | 2 | 6
Cc1ccccc1NC(C)C(=O)NN=Cc1ccccc1OCc1cccc(Br)c1 (centres undefined) | nt | 3 | nt | nt | nt | nt
O=C(O)c1c2c(nc3ccccc13)/C(=C/c1ccc(O)cc1)CCC2 | -2 | -10 | -26 | 100* | 5 | 1
O=C(CNC(=O)c1ccco1)Nc1ccc(N2CCCCCC2)cc1 | -1 | 0 | -5 | 98* | nt | 3
Nc1ccccc1NC(=O)NC(=O)c1ccccc1 | -4 | 6 | -8 | -21 | 1 | 41*
O=C(O)c1ccc(/C=C/C(=O)c2ccc3c(c2)OCCCO3)cc1 | -8 | nt | -5 | 97* | 1 | 6
COCC(C)n1c(SCC(=O)N2CC(=O)Nc3ccccc32)nc2ccccc2c1=O (centres undefined) | -5 | 3 | 3 | -2 | nt | -2
COc1cc([N+](=O)[O-])ccc1NC(=O)NNC(=O)CCc1ccccc1 | 17 | 5 | 0 | -8 | 0 | 2
CCOC(=O)c1c(NC(=O)CCC(=O)O)sc2c1CCCCC2 | -7 | 6 | -2 | 2 | 5 | 11
Cc1ccc2nc(C)cc(N/N=C/c3ccccc3O)c2c1 | 5 | nt | -10 | 99* | 0 | -4
Nc1ccc2nc3c(=O)n(CCc4ccccc4)c(=O)[nH]c3nc2c1 | -119 | 8 | nt | -1 | 17 | -4
Oc1c(Br)cc2oc3c(c2c1CNCc1ccccc1)CCCC3 | 2 | 7 | 2 | -19 | 31* | -3
COc1cc(/C=C(\C#N)c2nnc(N3CCOCC3)n2-c2ccccc2)ccc1O | -3 | 9 | 17 | 99* | 6 | 5
Cc1[nH]n(C2=NCCS2)c(=O)c1N=Nc1ccccc1 | -11 | 11 | 4 | 92* | -1 | 60*
CCOc1ccc(-c2nc(CSc3nnc(C)s3)cs2)cc1OC | -5 | -1 | 8 | nt | -1 | 1
COCCCN1CC(=O)N2C(c3cccc(OC)c3)c3[nH]c4ccccc4c3C[C@H]2C1=O (some centres undefined) | 0 | 6 | 1 | 100* | -2 | 2
CCOc1ccc(C=NN2C(=O)C(CC(=O)Nc3ccc(F)cc3F)SC2=NC)cc1OC (centres undefined) | nt | 4 | nt | nt | nt | nt
COc1ccc(N2CCN(CCCn3c(=S)[nH]c4ccccc4c3=O)CC2)cc1 | 9 | 4 | nt | 95* | 3 | 4
CCNC(=S)Nc1ccc(Cl)cc1 | -9 | -1 | -5 | -4 | 14 | -2
CCCCC(C)=NNC(=O)Nc1ccccc1 | nt | 3 | nt | nt | nt | nt
O=C(CNC(=O)c1ccc2c(c1)OCO2)NN=Cc1cccc([N+](=O)[O-])c1 | nt | 3 | nt | nt | nt | nt
CCOc1ccc(CCNC(=O)C(O)c2ccccc2)cc1 (centres undefined) | -7 | 0 | -1 | 99* | -1 | 9
CC(C)c1nc(SCC(=O)Nc2ccc(N3CCOCC3)cc2)c2ccccc2n1 | 2 | 3 | + | 99* | -2 | 7
Nc1nnnn1N=Cc1ccccc1OCc1ccccc1 | nt | -3 | nt | nt | nt | nt
SMILES | FAS TE block | UCH37 DUB inh | Rtt109 Vps75 | ALR H2O2 inh | M18AAP inhibitor | HDAC3 inh
O=C(CCC1CCCCC1)Nc1ccccc1O | -4 | 2 | -1 | 91* | -2 | 6
COc1ccc(N2CCN(CCCNC(=O)CCCn3c(=O)[nH]c4ccsc4c3=O)CC2)cc1 | -4 | 0 | 6 | 93* | 4 | 8
CN1CCN(S(=O)(=O)c2ccc(N)cc2)CC1 | -2 | 4 | -1 | 96* | 5 | 3
CN(C)c1cccc(NC(=O)c2ccco2)c1 | -5 | 2 | -4 | 99* | 12 | -1
Cc1ccc(S(=O)(=O)N(C(=O)c2ccncc2)c2ccc(OC(=O)c3ccncc3)c3ccccc23)c(C)c1 | 46 | 4 | ? | -30 | 11 | 5
CSc1ccccc1NC(=O)CON=C(C)c1cc2ccccc2o1 | nt | -1 | nt | nt | nt | nt
O=C(/C=C/c1cc([N+](=O)[O-])ccc1OC(F)F)Nc1cccc(OC(F)F)c1 | 19 | 4 | 5 | nt | 0 | -1
O=C(O)/C=C/c1cn(Cc2ccccc2)nc1-c1ccc(Cl)cc1 | 6 | 3 | 4 | 95* | 0 | -1
CCOC(=O)c1c(NC(=O)c2ccoc2C)sc(C)c1C | 6 | -35 | -14 | 1 | -9 | 0
